# Screens deposited in PubChem by several laboratories.
# This is a sample that favours compounds with a hit; in the whole collection about 1.9% have one here.
# aSyn 5UTR inh: MLPCN primary screen, SNCA 5' untranslated region; alpha-synuclein 5'UTR reporter, inhibitor activity; inhibition, % (tested at 7.5 µM); 0.82% of 300,000 active; in the data active = inhibition above about 60%; inconclusive = no clear call, values can overlap the other calls;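 also: H4 neuroglioblastoma cells stably carrying SNCA 5'UTR luciferase fusion; 0% = DMSO wells and 100% = positive control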
# Lipid droplet: inhibitors of hepatocyte lipid droplet formation, primary screen, imaging, high-throughput imaging, BODIPY stain | AML12 mouse hepatocytes, oleate lipid droplets | 0.4% of 240,000 active | inhibition, % at 6.5 µM;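 active = lipid droplet intensity inhibited by at least 50%, with more than 500 cells counted; inconclusive = wells with under 300 cells, treated as cytotoxic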
#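 Assay system: AML12 mouse liver cells | Compound: 6.5 µM single-point dosing | Schedule: Overnight exposure | Technique: Fluorescence imaging, 20x objective, two fields per well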
# APP 5UTR inh: inhibitors of APP translation via 5'UTR reporter, primary screen, APP 5'UTR luciferase, SH-SY5Y cells; SH-SY5Y APP 5'UTR-luciferase reporter, luminescence; inhibition, % at 2 µM; 0.82% of 190,000 active; AID 1285, 2008;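 active = inhibition above a set limit, derived from the sample mean plus 3 SD, cut at about 45% in these data; inconclusive = one replicate passes the limit while the other fails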
# TAG inh: inhibitors of triacylglycerol accumulation, primary screen, cell-based, uHTS, fluorescence, H9c2; H9c2 cells, Nile Red lipid (TAG) fluorescence; cells loaded with 200 µM oleic acid; inhibition, % at 12.5 µM; 0.66% of 230,000 active;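 active = pattern-corrected inhibition of lipid staining of at least 50% with the nuclear-stain viability signal not falling by more than 50%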;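 also: 0% = DMSO wells and 100% = triacsin C control wells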
# Jurkat NFkB inh: inhibitors of induced NF-kB luciferase reporter, primary screen, TCR NF-kB activation inhibitor project, cell-based, luminescence, uHTS. 0.53% of 330,000 active. Jurkat, PMA/ionomycin-induced NF-kB luciferase reporter. inhibition, % at 4 µM; in the data active = inhibition above about 50%
# 697 NFkB inh: inhibitors of PMA/ionomycin-induced NF-kB reporter, 697 cells, primary screen, B-cell NF-kB inhibitor project, cell-based, luminescence, uHTS. 0.33% of 330,000 active. inhibition, % at 4 µM. 697 B-cell NF-kB luciferase reporter, 16 h; in the data active = inhibition above about 35%
# * marks the source's active call; other numbers are inactive results; i = inactive; ? = inconclusive; nt = no result given.
SMILES,aSyn 5UTR inh,Lipid droplet,APP 5UTR inh,TAG inh,Jurkat NFkB inh,697 NFkB inh
CCOC(=O)C(NC(C)=O)(OCc1ccccc1)C(F)(F)F (stereo unspecified),2,2,-8,-2,-12,5
O=C1CC(c2ccccc2F)c2cc3c(cc2N1)CCC3 (stereo unspecified),65*,nt,64*,nt,42,-25
CCC(=O)OCCNc1cc(Sc2nccn2C)c2nonc2c1[N+](=O)[O-],16,4,60*,69*,nt,nt
CNC(=S)N1N=C(c2ccc(C)cc2)CC1c1cc(OC)ccc1OC (stereo unspecified),0,-22,-19,-12,21,-9
CCCCC(=O)NC(c1ccco1)c1cc(Cl)c2cccnc2c1O (stereo unspecified),41,10,46*,-3,-9,-15
Cc1ccc(-n2nnc(-c3nccs3)n2)cc1,95*,-1,-118,1,-41,-70
O=C(CN(C(=O)c1csnn1)c1cccc(Cl)c1)NCCc1ccccc1,2,nt,nt,nt,-17,13
Oc1ccc(C[C@@H]2CNCCN2CCc2cc(C(F)(F)F)cc(C(F)(F)F)c2)cc1,-21,nt,nt,nt,16,-8
COc1cc(N)c(C(=O)c2nccc3cc(OC)c(OC)cc23)cc1OC,9,-1,nt,nt,-15,-6
Cc1ccc(-n2c(N)c(C(=O)Nc3c(C)n(C)n(-c4ccccc4)c3=O)c3nc4ccccc4nc32)cc1C,74*,70*,-7,nt,16,3
Oc1c(C(c2cccs2)N2CCN(c3ccccc3)CC2)ccc2cccnc12 (stereo unspecified),nt,22,59*,nt,-10,-38
O=[N+]([O-])c1cccc(-c2nnc(-c3ccccc3)o2)c1,68*,13,-115,18,-66,-66
C[C@H](CO)N1C[C@H](C)[C@@H](CN(C)C(=O)Nc2ccc(C(F)(F)F)cc2)Oc2ccc(NS(=O)(=O)c3cn(C)cn3)cc2C1=O,nt,nt,nt,10,4,18
CCC(=O)Nc1ccc(NC(=O)c2ccco2)cc1,-136,nt,-40,nt,-59,-23
CCCCN(C=O)c1c(CC)nc2ccc(C(=O)N(C)Cc3ccco3)cn12,nt,nt,nt,6,nt,nt
Cn1c(=O)c2c(ncn2CC(=O)N2CCc3ccccc3C2)n(C)c1=O,-5,nt,54*,nt,-14,3
Clc1ccc(-n2nnnc2-c2ccccc2)cc1,nt,nt,4,nt,-3,5
Cn1cc(C(=O)N/N=C/C(Br)=C/c2ccccc2)ccc1=O,-42,-6,85*,nt,30,-32
Cc1ccc(S(=O)(=O)/N=C2/C=C(Sc3ncn[nH]3)C(=O)c3ccccc32)cc1,nt,-29,64*,nt,nt,nt
COc1ccc(/C=N/NC(=O)c2ccc(Br)cc2)c(OC)c1,-21,3,6,-9,-11,4
CN(C)CCNc1ncnc2c1cnn2-c1ccc(Cl)cc1,-93,nt,-92,31,-36,-64
COc1ccc(C2C(C(=O)Nc3cccc(OC)c3)c3ccccc3C(=O)N2C)cc1 (stereo unspecified),-22,-6,-38,-4,1,23
C/C(=N\NC(=O)c1cc(C2CC2)nc2ccccc12)c1ccc(O)cc1O,74*,-6,nt,nt,26,-19
CC[C@@H]1CC=C[C@H]2[C@H]1C(=O)N(Cc1ccccc1)[C@H]2c1ccc2ccccc2c1,7,-29,nt,nt,15,-55
CCOC(=O)N1CCN(C(=O)CSc2ccc3nnc(-c4ccccn4)n3n2)CC1,11,0,-8,0,9,28
SMILES,aSyn 5UTR inh,Lipid droplet,APP 5UTR inh,TAG inh,Jurkat NFkB inh,697 NFkB inh
Cc1ccc2nc(NCc3ccccc3)[nH]c2c1,40,nt,10,60*,nt,nt
O=C(Cn1ncc(Cl)c(Cl)c1=O)N1CCN(Cc2ccccc2)CC1,-71,19,90*,64*,nt,nt
CN(C(=O)COC(=O)c1c2c(nc3ccccc13)/C(=C/c1cccc([N+](=O)[O-])c1)CCC2)C1CCS(=O)(=O)C1 (stereo unspecified),72*,-35,0,23,-35,-33
O=C(C1CC(=O)N(c2ccc(F)cc2)C1)N1CCCCCC1 (stereo unspecified),2,-18,nt,nt,12,-6
O=C1C=C(N2CCOCC2)c2ccccc2C1=O,114*,-9,nt,nt,29,19
CCN(CC)CCNc1ccc(C)c2sc3ccc(O)cc3c(=O)c12,nt,nt,nt,59*,nt,nt
CCNC(=O)C1(C)CCN(C(=O)c2ccc(C#N)cc2)C1 (stereo unspecified),nt,nt,nt,-1,nt,nt
Cc1nccn1CCOc1ccccc1Cl,19,nt,nt,-9,-8,-11
O=C(CN1CCCC1)Nc1ccc(-c2nc3cc(NC(=O)CN4CCCC4)ccc3o2)cc1,-119,0,-60,52*,-80,-54
O=C(CCc1ccc(S(=O)(=O)NCCc2ccccc2)cc1)Nc1ccc2c(c1)OCCO2,17,-12,75*,nt,1,-13
Cc1ccc(C(=O)N2c3ccccc3OCC2C)cc1 (stereo unspecified),3,-11,nt,nt,15,13
CC(=O)c1c(C)oc2ccc(N(C(C)=O)S(=O)(=O)c3ccc(Cl)c([N+](=O)[O-])c3)cc12,112*,nt,-1,-17,8,-4
N=c1c2c(-c3ccccc3)c(-c3ccccc3)n(Cc3ccco3)c2ncn1Cc1ccco1,-2,-26,4,-12,8,-89
Cn1c(=O)c2c(nc(NCc3ccco3)n2C/C=C/c2ccccc2)n(C)c1=O,90*,nt,nt,nt,36,-17
CC(C)n1c(CNC(=O)c2ccccc2F)nnc1SCC(=O)NC1CCCCC1,nt,nt,nt,-4,nt,nt
Cc1cccc(CSc2cccc3cccnc23)c1,-103,nt,35,50*,13,-50
CC(=O)/C=C/n1c(=S)oc2ccccc21,-30,-8,87*,nt,nt,nt
COc1ccc(-n2nc(C#N)c(Cl)cc2=O)cc1,nt,nt,95*,nt,21,4
Cc1cccc(-n2ncc3c2CCCC3NC(=O)c2cccs2)c1C (stereo unspecified),nt,nt,nt,-12,nt,nt
O=C(O)c1cc(N/N=C/c2cccs2)ccc1Cl,-253,9,-152,nt,-14,-23
CCC(c1nnc(SCC(=O)NCC2CCCO2)n1Cc1ccccc1)N(C)C (stereo unspecified),-13,nt,3,-11,-4,5
CC(C)C(CCNC1CCN(C)CC1)c1ccc(Cl)cc1 (stereo unspecified),-35,27,nt,nt,43,22
Cc1n[nH]c(C)c1CCC(=O)N/N=C/C=C/c1ccccc1,-8,2,1,3,8,13
Oc1cccc(O)c1O,nt,nt,nt,nt,7,-21
